Screening results from PubChem BioAssay.
This is a sample that favours compounds with a hit; in the whole collection about 1.1% have one here.
LYPLA1 counter = blocks human lysophospholipase 1, a PME1 counter-screen | inhibition, % at 5.9 µM | recombinant LYPLA1, FP-Rh probe fluorescence polarization | 320,000 tested, 0.16% active;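 active = inhibition above the mean of all tested compounds plus 3 SD, set per campaign, cut at about 14% in these data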;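 note: inhibitors block serine hydrolase probe labeling of LYPLA1 so polarization falls; 0% = enzyme with DMSO and 100% = wells lacking LYPLA1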
procasp7 counter = counter-screen: procaspase-7 (human) activation; activation, % at 8.5 µM; 330,000 tested, 0.093% active; AID 463210; P55210; recombinant procaspase-7, Ac-DEVD-pNA absorbance 405 nm; D23A/D198A/D206A triple mutant, cannot self-cleave; scale: DMSO 0, 5 µM enzyme 100;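 active = percent activation above the screen-wide mean plus 3 SD, cut at about 25% in these data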
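Assay system: Uncleavable procaspase-7 mutant enzyme; Input: 2 µM procaspase-7 mutant as dispensed; Also added: DEVD-pNA substrate; Medium: Zinc-free HEPES pH 7.4 with 300 mM NaCl, 0.01% Triton X-100; Timing: 1 h compound preincubation, 2 h substrate cleavage, 25 °C; Measured by: Epi-absorbance of released pNA at 405 nm, two timepoints.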
proCasp3 act = procaspase-3 (human) activation. P42574. recombinant procaspase-3 D3A, Ac-DEVD-pNA absorbance 405 nm. activation, % at 8.5 µM. 330,000 tested, 0.11% active. AID 463141;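 active = activation above the mean of all tested compounds plus 3 SD, cut at about 21% in these data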;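 note: 0% = DMSO alone and 100% = DMSO wells spiked with extra 5 µM PC-3 D3A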
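Technique: 405 nm absorbance of p-nitroaniline, reads at 0 and 120 min; Test system: Procaspase-3 D3A mutant; Incubation: 1 h enzyme-compound preincubation, then 2 h substrate reaction, 25 °C; Repeats: singlicate, each compound tested once; Benchmarks: low control DMSO wells, high control DMSO plus 5 µM PC-3 D3A.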
PREPL inhibitor = human PREPL enzyme inhibition. AID 2751. inhibition, % at 5.96 µM. 320,000 tested, 0.68% active. Q4J6C6. recombinant PREPL, fluorescence polarization activity-based probe; in the data active = inhibition above about 43%;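 note: 0% = enzyme with DMSO and 100% = wells lacking enzyme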
Target sequence (Q4J6C6 whole entry, looked up): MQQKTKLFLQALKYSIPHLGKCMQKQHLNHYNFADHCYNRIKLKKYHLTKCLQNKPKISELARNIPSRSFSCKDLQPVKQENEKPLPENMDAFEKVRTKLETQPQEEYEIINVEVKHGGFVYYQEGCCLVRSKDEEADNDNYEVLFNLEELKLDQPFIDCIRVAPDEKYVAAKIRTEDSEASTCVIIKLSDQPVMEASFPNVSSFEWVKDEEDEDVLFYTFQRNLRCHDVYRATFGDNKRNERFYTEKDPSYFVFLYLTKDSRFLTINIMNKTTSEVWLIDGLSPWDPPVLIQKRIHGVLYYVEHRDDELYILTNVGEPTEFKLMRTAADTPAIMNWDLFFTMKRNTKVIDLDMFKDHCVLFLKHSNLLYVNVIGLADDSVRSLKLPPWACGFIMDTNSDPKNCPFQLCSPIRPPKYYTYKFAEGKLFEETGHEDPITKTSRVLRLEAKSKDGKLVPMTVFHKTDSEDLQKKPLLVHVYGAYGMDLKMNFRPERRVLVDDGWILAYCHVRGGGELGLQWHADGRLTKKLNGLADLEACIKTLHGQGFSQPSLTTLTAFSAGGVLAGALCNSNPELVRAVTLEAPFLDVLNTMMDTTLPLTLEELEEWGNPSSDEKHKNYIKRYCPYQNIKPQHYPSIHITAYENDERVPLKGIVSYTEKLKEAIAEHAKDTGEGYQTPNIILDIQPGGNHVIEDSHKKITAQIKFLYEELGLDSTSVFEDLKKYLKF
LYPLA2 counter = counter-screen for PME1 inhibitors: inhibitors of human LYPLA2. O95372. recombinant LYPLA2, FP-Rh probe fluorescence polarization. 320,000 tested, 0.38% active. AID 2177. inhibition, % at 5.9 µM;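 active = inhibition above the screen-wide mean plus 3 SD, limit set per campaign, cut at about 26% in these data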;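 note: 0% = LYPLA2 with DMSO and 100% = wells lacking LYPLA2 enzyme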
proCasp7 act trip = counter-screen for procaspase-3 activators: activators of human procaspase-7; activation, % at 8.5 µM; AID 488941; 210 tested, under 10 active; shares compounds with proCasp3 act; recombinant procaspase-7, Ac-DEVD-pNA absorbance; asp23/198/206-to-Ala mutant, cannot self-cleave;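 active = mean activation above a set limit taken from an earlier procaspase-7 screen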;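 note: 0% = DMSO wells and 100% = DMSO plus 5 µM procaspase-7 enzyme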
procasp3 conf = confirmation of human procaspase-3 activators; activation, % at 8.5 µM; 210 tested, 10% active; shares compounds with proCasp3 act; recombinant PC-3 D3A, Ac-DEVD-pNA absorbance 405 nm; 100% is higher-enzyme control; AID 488954;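 active = mean activation above a set limit carried over from the earlier primary screen, cut at about 22% in these data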
PC3 dual counter = activates human procaspase-3, dual activator counter-screen; shares compounds with procasp7 counter; recombinant PC-3 D3A, Ac-DEVD-pNA absorbance 405 nm; aspartates 9, 28, 175 changed to alanine; 100% = enzyme control; activation, % at 8.5 µM; 290 tested, under 10 active;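 active = mean percent activation across triplicates above a set limit taken from the earlier primary procaspase-3 screen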;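 note: 0% = DMSO wells and 100% = DMSO wells with 5 µM added PC-3 D3A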
PC7 dual conf = confirmation of dual procaspase activators: human procaspase-7 activation | shares compounds with procasp7 counter | recombinant procaspase-7, Ac-DEVD-pNA absorbance 405 nm; D23A/D198A/D206A mutant that cannot self-cleave | AID 493115 | activation, % at 8.5 µM | 290 tested, under 10 active;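 active = mean activation above a set limit carried over from the earlier primary screen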;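 note: 0% = DMSO only and 100% = DMSO with added 5 µM PC-7 enzyme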
The depositor's hits bear a star; nt = not tested or not shown.

SMILES | LYPLA1 counter | procasp7 counter | proCasp3 act | PREPL inhibitor | LYPLA2 counter | proCasp7 act trip | procasp3 conf | others
CCOC(=O)C1=C(N)Oc2cc(O)ccc2C1c1cccc([N+](=O)[O-])c1 (stereo not drawn) | -3 | 6 | 1 | 12 | -6 | nt | nt
Cc1ccccc1NC(=O)c1cnn(-c2ccccc2)c1C | 0 | 34* | 4 | 4 | 5 | nt | nt | PC3 dual counter=1;PC7 dual conf=1
Cc1sc(NC(=O)CCCC(=O)O)c(C#N)c1C | -1 | -8 | 22* | 4 | 5 | -7 | -1
O=C(Cc1coc2cc3c(cc12)CCC3)NC1CCCCCCC1 | -7 | 6 | -1 | -20 | -5 | nt | nt
N#Cc1c(-c2ccccc2)cc2nc3ccccc3n2c1N | -4 | 14 | 31* | 10 | -5 | -11 | -14
COc1ccc(C2=NC(=O)/C(=C\c3cc(OC)c(OC)c(OC)c3)O2)cc1 | 0 | 23 | 26* | -4 | -5 | 27* | 33*
COC(=O)C1=C(NC(=O)c2cccc(OC)c2)CCS1 | -6 | 25 | 29* | 13 | -7 | 2 | 8
CS(=O)(=O)NCc1nnc(SCc2ccc(C(F)(F)F)cc2)o1 | 3 | -2 | 8 | -9 | 2 | nt | nt
CC1CCN(CCCNC(=O)COc2cc(=O)n(C)c3ccccc23)CC1 | -3 | 4 | 38* | 6 | 1 | 1 | 5
Brc1ccc(-c2nn3c(-c4ccco4)nnc3s2)o1 | 2 | -4 | 23* | 2 | 3 | -17 | -12
N#Cc1cc2cc3c(cc2nc1N1CCCCC1)OCCO3 | -1 | 38* | 19 | -3 | -3 | nt | nt | PC3 dual counter=-28;PC7 dual conf=-36
CCCc1cc(=O)oc2cc(OC(=O)CN3C(=O)NC4(CCCC4)C3=O)ccc12 | -4 | 15 | 26* | 12 | 3 | -22 | -13
Cc1nnc(SCC(=O)Nc2sc3c(c2C#N)CCCC3)[nH]c1=O | -2 | -21 | -17 | 18 | -10 | nt | nt
CCc1ccc(C2=NN(c3ccc(S(N)(=O)=O)cc3)C(c3ccc(F)cc3)C2)cc1 (stereo not drawn) | -4 | 27* | 59* | 28 | 2 | nt | nt | PC3 dual counter=-31;PC7 dual conf=-36
COc1[nH]c2ccc(F)cc2c1C(=O)OCC1CCN(CCNS(C)(=O)=O)CC1 | -3 | 9 | 1 | -8 | 3 | nt | nt
COc1ccc(C2CC(c3ccccc3C(F)(F)F)=NN2c2ccc(S(N)(=O)=O)cc2)cc1 (stereo not drawn) | nt | 24 | 35* | nt | nt | -20 | -14
CSC(=NC#N)N1CCN(C(=NC#N)SC)CC1 | -3 | 6 | 0 | 20 | -6 | nt | nt
Cc1cc(C)c(C#N)c(SCc2ccccc2)n1 | 2 | 10 | -3 | 0 | 8 | nt | nt
CN(C)S(=O)(=O)NCCNC(=O)c1cc(OCC(F)(F)F)ccc1OCC(F)(F)F | -8 | 0 | 0 | 2 | 2 | nt | nt
CCCCCOc1ccc(NC2=CC(=O)CCC2)cc1 | -2 | 21 | 24* | 4 | 10 | 0 | 4
O=C(Nc1ccc(-c2nc3ccccc3s2)c(O)c1)C1=COCCO1 | -3 | 4 | -18 | 10 | -3 | nt | nt
CCN(C(=O)c1cnc(OC)cc1C(F)(F)F)c1ccc(Cl)cc1 | -2 | -4 | 27* | 1 | 2 | 3 | 5
C#CCn1cc(/C=C2\NC(=O)NC2=O)c2ccccc21 | -1 | -3 | -1 | 5 | 6 | nt | nt
COc1cc2sc3ccc(C#CC4(O)CCCCC4)cc3c(=O)c2cc1OC | -24 | 25 | 70* | -3 | -44 | -22 | -13
O=c1c(-c2nc3ccccc3s2)cccn1Cc1ccc(Cl)cc1 | -4 | 90* | 123* | -21 | 6 | nt | nt | PC3 dual counter=-29;PC7 dual conf=-36
SMILES | LYPLA1 counter | procasp7 counter | proCasp3 act | PREPL inhibitor | LYPLA2 counter | proCasp7 act trip | procasp3 conf | others
Cc1cccc(/C=N/NC(=O)c2ccc(NC(=O)c3ccccc3Cl)cc2)n1 | 1 | 8 | 0 | -1 | 6 | nt | nt
COc1ccc(C(=O)C2CCCN(C(=O)c3cc(C4CC4)[nH]n3)C2)c(C)c1 (stereo not drawn) | 0 | 5 | 8 | 11 | 6 | nt | nt
CCOc1cc(/C=C2\C(=N)N3N=C(S(=O)(=O)CC)SC3=NC2=O)ccc1OC(=O)c1ccco1 | -6 | 2 | 1 | 38 | -7 | nt | nt
O=C(/C=C/c1ccccc1)c1ccc2c(c1)OCO2 | 0 | -2 | -4 | -10 | 0 | nt | nt
Cc1cccc(N2CCN(C(=O)c3ccc(NS(=O)(=O)c4c(C)noc4C)cc3)CC2)c1C | -1 | 17 | -6 | -3 | 2 | nt | nt
CCc1ccccc1N(CC(=O)NCc1ccccc1)C(=O)CCC(=O)Nc1ccccn1 | 3 | 2 | 4 | -4 | 6 | nt | nt
CCCn1c2ccccc2c2nnc(SCC(=O)Nc3nnc(CC(=O)OCC)s3)nc21 | 0 | 8 | 84* | -69 | -8 | 3 | 4
COc1cccc(NC(=O)C2CCN(S(=O)(=O)c3ccc4[nH]c(=O)oc4c3)CC2)c1 | 0 | -5 | 4 | -2 | 6 | nt | nt
O=C(NNC(=O)c1cc2cc3ccccc3nc2s1)c1cccc(C(F)(F)F)c1 | -1 | 26* | 0 | -11 | -8 | nt | nt | PC3 dual counter=-23;PC7 dual conf=-19
c1cc2c3c(cccc3c1)NC1(CCCCC1)N2 | -9 | -4 | 3 | 20 | -10 | nt | nt
Cc1c(C)n2c(SCC(=O)N3CCCCCC3)nnc2[nH]c1=O | -1 | 9 | 23* | 11 | 2 | 1 | 3
CCOC(=O)c1ccc(S(=O)(=O)N2CCN(C(=O)C3CSC4(C)CCC(=O)N34)CC2)cc1 (stereo not drawn) | -2 | -8 | 4 | 6 | -5 | nt | nt
CCCCCCCCN1[C@@H](CC(=O)O)c2ccc(C(F)(F)F)cc2S1(=O)=O | 0 | -1 | 40* | 7 | 4 | 1 | 3
O=C(Nc1ccc(N2CCOCC2)cc1)c1ccc2nc(-c3ccco3)c(-c3ccco3)nc2c1 | -5 | 5 | -9 | 13 | -3 | nt | nt
Oc1ccc(/C=N/NC(=S)NCc2ccco2)cc1 | -4 | -3 | 4 | 4 | 0 | nt | nt
CCc1nc(N2CCN(C(=O)CCl)CC2)c2c3c(sc2n1)CC(C)CC3 (stereo not drawn) | -1 | 15 | -5 | 11 | -4 | nt | nt
O=C(O)CN1C(=O)C(=O)N(Cc2ccc(C(F)(F)F)cc2)C1=O | 0 | 1 | 1 | 6 | -2 | nt | nt
COc1ccc(OC)c(/C=C/C(=O)N2CCN(S(=O)(=O)c3cc(C)ccc3C)CC2)c1 | -8 | 12 | 1 | 11 | -2 | nt | nt
COc1ccc(-c2nc3ccc(N4CCCC4)cc3c(=O)[nH]2)cc1OC | 2 | -5 | 31* | 24 | 9 | -20 | -10
